Assay results from different studies.
Compare with care: the assays were run in different laboratories.
Target: Tyrosine-protein kinase ABL2 (ABL2, Homo sapiens, UniProt P42684)

CN(C)c1nccc(-c2cnn3ncccc23)n1  remaining binding (binding; 1 µM): 99%
CO[C@@H](C)c1c(Nc2ccc([C@H](N(C)C(=O)C3CCS(=O)(=O)CC3)C(F)(F)F)cc2)cnc2cc(Cl)nn12  remaining binding (cell-free assay, competition with immobilised ligand; 1 µM): 85%
CN1CC[C@H](c2c(O)cc(O)c3c(=O)cc(-c4ccccc4Cl)oc23)[C@H](O)C1  remaining binding (cell-free assay, competition with immobilised ligand; 0.1 µM): 100%
C[C@@H](c1ccc(-n2cnc3c(N)ncnc32)cc1)N1CCc2nn(C)c(Cc3ccccc3)c2C1=O  remaining binding (binding, competition with immobilised ligand; 0.1 µM): 76%
c1cnn2ncc(-c3ccnc(N4CCC45COC5)n3)c2c1  remaining binding (binding; 1 µM): 87%
CC(C)(O)c1cncc(-c2nc3ccc(F)cc3n2C2CC2)c1  remaining binding (cell-free assay, competition with immobilised ligand; 1 µM): 100%
FC(F)(F)Oc1cccc(-c2cnc3ccc(-c4ccncc4)nn23)c1  remaining binding (cell-free assay, competition with immobilised ligand; 5 µM): 76%
Cn1nc(C(F)(F)F)cc1-c1cnc(N2CCc3cc(S(=O)(=O)Nc4c(F)cc(Cl)cc4F)cc(N4CCCC4=O)c32)nc1  remaining binding (cell-free assay, competition with immobilised ligand; 1 µM): 100%
CN(c1nccc(-c2cnn3ncccc23)n1)C1CC1  remaining binding (binding; 1 µM): 99%
Cc1cnc(Nc2ccc(C(=O)N3CCC(N4CCCC4)CC3)cc2)nc1-c1cc2ccccc2s1  remaining binding (binding, competition with immobilised ligand; 1 µM): 43%
Cc1cnn2ncc(-c3ccnc(N(C)C)n3)c2c1  remaining binding (binding; 1 µM): 100%
CCN(CC)Cc1cc(Nc2ccnc3cc(Cl)ccc23)ccc1O  remaining binding (cell-free assay, competition with immobilised ligand; 10 µM): 100%
O=C(NCc1ncc(C(F)(F)F)cc1Cl)c1ccc2c(c1)C1(CCS(=O)(=O)CC1)[C@@H](C1CC1)N2S(=O)(=O)c1ccc(F)cc1  remaining binding (cell-free assay, competition with immobilised ligand; 1 µM): 100%
CN(C)c1nccc(-c2cnc3ncccn23)n1  remaining binding (binding; 1 µM): 99%
CNC(=O)c1cc(Oc2ccc(NC(=O)Nc3ccc(Cl)c(C(F)(F)F)c3)cc2)ccn1  remaining binding (cell-free assay, competition with immobilised ligand; 0.1 µM): 97%
Cc1nc(Cc2cccc(C(F)(F)F)c2)sc1-c1ccc(C(N)=O)nc1  remaining binding (cell-free assay, competition with immobilised ligand; 1 µM): 100%
O=C(c1ccc(Nc2nccc(-c3cc4ccccc4s3)n2)cc1)N1CCC(N2CCCC2)CC1  remaining binding (binding, competition with immobilised ligand; 1 µM): 77%
COc1cnc(Nc2cccc(S(N)(=O)=O)c2)nc1N1CCN(c2ccccc2)CC1  remaining binding (binding, competition with immobilised ligand; 1 µM): 98%
CCN1CCN(Cc2ccc(C(=O)Nc3ccc(C)c(Oc4ccc5c(c4)CC(=O)N5)c3)cc2C(F)(F)F)CC1  remaining binding (binding, competition with immobilised ligand; 1 µM): 20%
C[C@H]1CCN(c2nccc(-c3cnn4ncccc34)n2)C1  remaining binding (binding; 1 µM): 78%
CCN(CC)CCNC(=O)c1c(C)[nH]c(/C=C2\C(=O)Nc3ccc(F)cc32)c1C  remaining binding (cell-free assay, competition with immobilised ligand; 10 µM): 51%
COc1cccc(CNC(=O)c2nc3scc(COCc4ccc(C(=O)O)cc4)c3c(=O)[nH]2)c1  remaining binding (cell-free assay, competition with immobilised ligand; 1 µM): 82.2%
COc1cc2ncnc(Nc3ccc(F)c(Cl)c3)c2cc1OCCCN1CCOCC1  remaining binding (cell-free assay, competition with immobilised ligand; 0.1 µM): 100%
CNCc1ccccc1-c1csc([C@@H](C)Nc2nc(C)nc3cc(OC)c(OC)cc23)c1  remaining binding (cell-free assay, competition with immobilised ligand; 1 µM): 100%
CS(=O)(=O)CCNCc1ccc(-c2ccc3ncnc(Nc4ccc(OCc5cccc(F)c5)c(Cl)c4)c3c2)o1  remaining binding (cell-free assay, competition with immobilised ligand; 0.1 µM): 99%
O=C(NCC1CCOCC1)c1n[nH]cc1NC(=O)c1c(F)cccc1F  remaining binding (binding, competition with immobilised ligand; 1 µM): 100%
Cc1c(-c2ccccc2)oc2c(C(=O)OCCN3CCCCC3)cccc2c1=O  remaining binding (cell-free assay, competition with immobilised ligand; 10 µM): 94%
CNC(=O)Nc1ccc2c(c1)[C@@]1(CC2)OC(=O)N(CC(=O)N(Cc2ccc(F)cc2)[C@@H](C)C(F)(F)F)C1=O  remaining binding (cell-free assay, competition with immobilised ligand; 1 µM): 84%
COC(=O)Nc1nc2cc(C(=O)c3ccccc3)ccc2[nH]1  remaining binding (cell-free assay, competition with immobilised ligand; 0.1 µM): 100%
O=C(c1ccc(Nc2ncc(Cl)c(-c3ccc(Cl)s3)n2)cc1)N1CCC(N2CCCC2)CC1  remaining binding (binding, competition with immobilised ligand; 1 µM): 56%
